Results on three compounds are retold here after article PMC4042847 (Journal of the American Chemical Society, 2013).

The target of one series is SHV-1 β-lactamase (Klebsiella pneumoniae, UniProt P0AD64). Description: Steady-state inhibition kinetics with nitrocefin as indicator substrate. It is filed as biochemical. The note with it: for kobs react 30min: after a 30 min incubation of 1:90 enzyme:inhibitor ratio; for tn (24h): inhibitor:enzyme ratio decreasing activity by 95% after 24 h incubation.
The next series relates to ADC-7 β-lactamase. The experiment in a line: IC50, turnover number and timed inactivation with nitrocefin. It is filed as biochemical. The method in brief: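 Enzyme in 10 mM phosphate-buffered saline, pH 7.4, read by diode-array spectrophotometry with nitrocefin (Δε482 = 17,400 M−1cm−1) at 100 μM. IC50: initial velocities after 5 min enzyme–inhibitor pre-incubation. tn: 24 h incubation with increasing inhibitor, then residual activity assayed. Timed inactivation: I:E ratio set from tn; steady-state velocities at set time points over 45 min.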

The target in the next series is PDC-3 β-lactamase (Pseudomonas aeruginosa, UniProt P24735, T105A). Description: IC50 and turnover number with nitrocefin. Format: biochemical.
In the next series the target is OXA-24 β-lactamase (Acinetobacter baumannii, UniProt Q8RLA6). The experiment in a line: IC50 and turnover number with nitrocefin. Format: biochemical.
Series [1] can be described thus: Spontaneous hydrolysis followed by UV difference spectroscopy. Format: physicochemical. Particulars: 3.5 μM in 10 mM PBS, pH 7.4.
For the next series, the system named is TEM-2 β-lactamase. Particulars: cited from earlier work.

One may read the IC50 as the concentration that inhibits the measured activity by half. Low readings indicate greater potency in that assay, high ones weaker potency in that assay. For “7-(tert-butoxycarbonyl)methylidenecephalosporin sulfone [DCM-1-10]”, at SHV-1 β-lactamase (SHV-1), the “IC50 higher than clavulanate” value was found to be 4 fold; the “IC50 higher than tazobactam” value was found to be 27 fold; the “Ki greater than tazobactam and clavulanate” value is “about 166 fold”; the “kobs react lower than clavulanate” value is “at least 333 fold”. On SHV-1 β-lactamase (SHV-1), the “kobs react lower than tazobactam” value was determined as 67 fold, the “kobs react 30min” value came to 0.0006 ± 0.0001 s⁻¹ and the “tn (24h)” value stood at 7. For the same compound, the Ki on SHV-1 β-lactamase (SHV-1, Kiapp corrected for nitrocefin affinity (Km = 20 μM)) is more than 20000 nM. This compound also had an IC50 against SHV-1 β-lactamase (SHV-1, NCF 100 μM, 5 min pre-incubation of enzyme with inhibitor) of 800 ± 100 nM. In addition, the “inactivation of SHV-1 in timed inactivation” value on SHV-1 β-lactamase ([…] nM SHV-1 with 980 nM DCM-1-10 (I:E = 7:1), within 45 min) was found to be 95%. Besides, the “timed inactivation of ADC-7 in words” value in the series with ADC-7 β-lactamase (100 nM ADC-7 with 4.5 μM DCM-1-10, I:E of 45:1) is recorded as “rapid compared to SHV-1”. At ADC-7 β-lactamase (ADC-7), the IC50 was 130 ± 10 nM and the IC50 in words result is reported as “submicromolar”. Besides, at PDC-3 β-lactamase, it took 740 ± 80 nM to reach half-maximal inhibition (IC50) and the IC50 in words entry is on record as “submicromolar”. On OXA-24 β-lactamase, this compound displayed an IC50 of more than 100000 nM. Further, the “spontaneous rate of hydrolysis” value in series [1] was 0.0002 µM/s. In series [1] (absorbance at 228 nm), the “pseudo first order rate constant of spontaneous hydrolysis” value was found to be 3e-05 s⁻¹. In addition, the “inhibition of TEM-2 β-lactamase in words” value in the series on TEM-2 β-lactamase is “potent and specific inhibition”.

In the case of `O=C(O)[C@H]1/C(=C/CO)O[C@@H]2CC(=O)N21` [Clavulanate, clavulanic acid, reference compound], at SHV-1 β-lactamase (SHV-1), the “kobs react 30min” value was more than 0.2 s⁻¹ and the “tn (24h)” value turned out to be 40. The KI at SHV-1 β-lactamase (SHV-1, from fit of kobs versus inhibitor concentration) is 2600 ± 300 nM.

As for `C[C@]1(Cn2ccnn2)[C@H](C(=O)O)N2C(=O)C[C@H]2S1(=O)=O` [Tazobactam, tazobactam, reference compound], at SHV-1 β-lactamase (SHV-1), the “kobs react 30min” value is 0.040 ± 0.001 s⁻¹ and the “tn (24h)” value is 5.
